# Assay outcomes from PubChem.
# Shown are actives, neighbours in structure and some others; about 3.2% of the full set was active somewhere.
# TRPN1 ag = activates the zebrafish TRPN1 channel. HEK293 zebrafish TRPN1-YFP, Fluo-8 calcium fluorescence; 100% = response to 87 µM carbachol. activation, % at 3 µM. hit rate 0.18% among 220,000;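 active means activation above its plate's cutoff, the mean activation of test wells on that plate plus 3 SD, cut at about 19% in these data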
#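 Material: zebrafish TRPN1-YFP in HEK293 cells. Doses: one dose of 3 µM, 0.3% DMSO. Incubation: dye 1 h 37 °C plus 30 min RT. Measured by: intracellular calcium fluorescence with Fluo-8.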
# OX1R antag-1 = human HCRTR1 antagonism; O43613; CHO/OX1R cells, Fluo-8 calcium fluorescence, orexin A; inhibition, % at 5 µM; hit rate 0.43% among 330,000;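 active means inhibition above its plate's threshold, mean inhibition of all tested compounds on the plate plus 3 SD, cut at about 37% in these data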
# CHO parental Ca = counter-screen: ATP calcium response change in parental CHO cells | parental CHO-K1, ATP-induced calcium, Fluo-8 fluorescence | inhibition, % at 5.6 µM | hit rate 0.63% among 330,000;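 active means inhibition above that plate's mean sample inhibition plus 3 SD, cut at about 26% in these data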
#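 Material: Parental CHO cells | Reagent: ATP | Compound dosing: Single nominal dose of 5.6 µM per compound | Detection: Intracellular calcium via Fluo-8 no-wash fluorescent dye | Read-out: % inhibition of ATP-induced calcium mobilization | Benchmarks: Low control ATP plus DMSO, high control DMSO only | Replicates: Singlicate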
# OX1R antag-2 = OX1R (human) antagonism | O43613 | OX1R-expressing cells, FRET antagonist read-out | inhibition, % at 6.6 µM | hit rate 1.8% among 330,000; in the data active means inhibition mostly above about 38%, no sharp cut-off; inactive means mostly below about 40%
# GPR7 antag = human neuropeptides B/W receptor 1 antagonism | P48145 | GPR7-expressing cells, fluorescence antagonist assay | inhibition, % at 4.4 µM | hit rate 1.1% among 290,000; in the data active means inhibition above about 16%, passing the limit was not always enough;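 further: cells stimulated with the agonist NPW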
# Target sequence (P48145 whole entry, looked up): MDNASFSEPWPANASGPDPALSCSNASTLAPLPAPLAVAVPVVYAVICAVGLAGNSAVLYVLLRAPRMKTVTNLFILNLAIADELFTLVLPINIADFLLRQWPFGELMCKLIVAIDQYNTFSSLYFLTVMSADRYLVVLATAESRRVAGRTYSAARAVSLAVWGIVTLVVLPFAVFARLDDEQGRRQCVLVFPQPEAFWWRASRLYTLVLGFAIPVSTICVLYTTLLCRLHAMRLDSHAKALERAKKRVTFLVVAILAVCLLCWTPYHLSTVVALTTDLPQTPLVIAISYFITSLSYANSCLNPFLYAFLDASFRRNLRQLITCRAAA
# TRPML3 agonist = agonists of human TRPML3 channel; Q8TDD5; HEK293 TRPML3-YFP, Fluo-8 calcium fluorescence; 100% = the carbachol control signal; activation, % at 3 µM; hit rate 0.29% among 220,000; AID 1448;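 active means activation above its plate's cutoff, the mean activation of the plate's test wells plus 3 SD, cut at about 12% in these data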
#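 Test system: HEK293 cells stably carrying human TRPML3-YFP; Doses: single dose, 3 µM final nominal compound, 0.3% DMSO final; Schedule: dye loading 1 h 37 °C then 30 min ambient, 125 s read; Technique: Fluo-8 calcium fluorescence; Benchmarks: high control carbachol 87 µM, low control DMSO.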
# Hits are given with their value; 0 = inactive; - = no result given.
SMILES,TRPN1 ag,OX1R antag-1,CHO parental Ca,OX1R antag-2,GPR7 antag,TRPML3 agonist
COc1ccccc1CNC(=O)c1cc(-c2ccncc2)nc2c(Cl)cccc12,-,0,0,0,0,-
O=C1OCC2=C1C(c1ccc(F)cc1)c1cc3c(cc1N2)OCCO3 (centres undefined),0,-,-,-,19.4,0
CC1(C)CC(=O)C/C(=N/NC(=O)COc2ccc(Cl)cc2Cl)C1,0,0,0,0,0,0
COc1ccc(CNCc2ccc(OC)c3ccccc23)cc1,-,0,0,0,0,-
O=C1c2ccc([N+](=O)[O-])cc2C(=O)N1CNc1ccccn1,0,0,0,61,0,0
CCN1CCc2c(OCC(=O)N3CCCc4ccccc43)cccc2C1=O,0,0,0,0,0,0
Cc1scc(C(=O)N/N=C/c2ccc([N+](=O)[O-])o2)c1C,-,0,0,50.7,0,-
CC(=O)N1CCN(C(=O)COC(=O)/C=C/c2ccccc2[N+](=O)[O-])CC1,-,0,0,37,-,-
O=C(N/N=C/c1ccc(Cl)c([N+](=O)[O-])c1)c1cnccn1,0,0,0,56.8,0,0
COC(=O)C1CCCN1S(=O)(=O)c1ccc([N+](=O)[O-])cc1 (centres undefined),-,0,0,36,0,-
Cc1ccc(OCCSc2nc3ccccc3n2CCC(=O)O)cc1,-,0,0,49,0,-
COc1ccc(CN2CCN(C(=O)c3ccco3)CC2)c(OC)c1OC,-,0,0,0,-,-
Cc1ccc(S(=O)(=O)N2CCC(=O)N(CCOCc3ccc(C(F)(F)F)cc3)CC2)cc1,0,0,49.2,0,0,0
COc1ccc(OC)c(NC(=O)c2cc(S(=O)(=O)NCc3ccco3)ccc2F)c1,0,0,0,0,0,0
COc1ccc(S(=O)(=O)Cc2ccc(C(=O)NCCCN3CCc4ccccc4C3)o2)cc1,0,0,0,0,0,0
CCCCNC(=O)[C@H]1N2C(=O)c3c(ccc(OC)c3OC)C2SC1(C)C (some centres undefined),-,0,0,0,0,-
Cc1ccc(S(=O)(=O)N2CCCC2C(=O)NCc2ccncc2)cc1 (centres undefined),-,0,0,0,0,-
Cc1occc1-c1nnc(SCC(=O)Nc2nc(C(C)(C)C)cs2)o1,0,0,36,0,0,0
O=C(C1CCCN(c2ncnc3c2nc2n3CCCCC2)C1)N1CCN(c2ccc(Cl)cc2)CC1 (centres undefined),-,0,0,0,0,-
CCOC(=O)N1CCN(c2cc(C)c(C(C)=O)cc2F)CC1,0,0,0,0,0,0
COCCSc1ccccc1C(=O)Nc1cc(C)cc(C)c1,0,0,0,0,0,0
Cn1c(SCC2CCCO2)nnc1-c1ccc([N+](=O)[O-])cc1 (centres undefined),0,0,0,41.5,0,0
O=[N+]([O-])c1ccc(/C=[N+](\[O-])[C@@H]2CCCC[C@@H]2/[N+]([O-])=C/c2ccc([N+](=O)[O-])o2)o1,-,0,0,42.1,0,-
Cc1ccccc1-c1nnc(SCC(=O)NC2CCCC2)n1C,-,0,0,0,-,-
Nc1c(SCCC(=O)O)ccc2c1C(=O)c1ccccc1C2=O,-,0,0,42.8,0,-
SMILES,TRPN1 ag,OX1R antag-1,CHO parental Ca,OX1R antag-2,GPR7 antag,TRPML3 agonist
O=C(O)CN1C(=O)c2ccc(Oc3ccc([N+](=O)[O-])cc3)cc2C1=O,-,0,0,53,0,-
CC(OC(=O)c1cc(=O)[nH]c2ccccc12)C(=O)NC1CCCCC1C (centres undefined),-,0,0,0,-,-
CCOc1ccccc1CNC(=O)c1cc2oc3ccccc3c2n1CC,0,0,0,53,0,0
COc1ccc(C(=O)COC(=O)[C@@H](NS(=O)(=O)c2ccccc2)C(C)C)cc1,-,0,0,0,-,-
O=C(c1ccc(COc2ccccc2Br)o1)N1CCCCCC1,0,0,0,0,0,0
COc1cc(OC)cc(C(=O)NC(C(=O)NCc2ccccn2)C(C)C)c1 (centres undefined),-,0,0,0,-,-
C=CCn1c(C)c(/C=C/c2cc[n+](C)cc2)c2ccccc21,-,0,0,48,0,-
CCN(CC(=O)NC(C)(C)C)C(=O)CN1c2cccc3cccc(c23)S1(=O)=O,-,0,0,0,0,-
CC(=O)N1CCc2c(sc(NC(=O)CS(=O)(=O)c3ccc(F)cc3)c2C(N)=O)C1,-,0,0,0,-,-
FC(F)(F)c1cc(-c2cccs2)nc2ncnn12,0,0,0,62,0,0
CCOc1cccc2c1OC(c1cc(OC)c(OC)c(OC)c1)N1N=C(c3ccc(C)o3)CC21 (centres undefined),0,0,0,0,0,0
COc1ccc(C(=O)Nc2ccc3ccccc3n2)c(OC)c1OC,-,0,0,57,0,-
CCOC(=O)C1=C(COC(=O)c2ccc([N+](=O)[O-])s2)NC(=O)NC1C (centres undefined),-,0,0,37,-,-
C=CCNC(=O)COC(=O)c1ccc(Cl)c(S(=O)(=O)N(Cc2ccccc2)c2ccccc2)c1,0,0,0,0,0,0
O=C(CCS(=O)(=O)c1cccc2nsnc12)N1CC(=O)N(CCc2ccccc2)C(=O)C1,0,0,0,53,0,0
Cc1ccc(S(=O)(=O)N(CC#N)CC#N)cc1,0,0,0,0,0,0
CCOCCCn1c(=NC(=O)c2cccs2)c(C#N)cc2c(=O)n3ccccc3nc21,0,0,0,0,0,0
O=C(OCc1nnc(-c2ccc([N+](=O)[O-])cc2)o1)C1CCN(C(=O)c2ccc(F)cc2)CC1,-,0,0,38.5,-,-
Cc1cccc(-c2noc(CN(C(=O)c3ccc(Br)o3)C(C)C)n2)c1,0,0,0,0,0,0
Cc1nc(C)n(C(C)CNS(=O)(=O)c2ccc(C)c(C)c2)n1 (centres undefined),-,0,0,0,0,-
Cc1nn(Cc2ccc(Cl)c(Cl)c2)c(C)c1NC(=O)c1cc(CC(C)C)on1,0,0,33,0,0,0
